This is an account of results in the array DNA melting data of Ke et al. (doi:10.1101/2024.01.08.574731).

The nature of series [1]: folding enthalpy; higher = less favourable; fluorescence melt of hairpins on a sequencing array, two-state fit. Particulars: sodium 0.088 M. In outline:
(§1)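 Melting temperature and folding enthalpy were derived from bootstrapped two-state fits. The fitted temperatures were raised by 9.35 °C to agree with UV melts, and four replicates were combined by inverse variance. The underlying data were Cy3 fluorescence images of library hairpins, with annealed Cy3 and quencher oligos, on a sequenced MiSeq flow cell in 50 mM Na-HEPES pH 8.0, 25 mM NaCl, taken in 2.5 °C steps up to 60 °C, normalised to pre-quench Cy3 and to control constructs.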

The nature of series [2]: melting temperature; fluorescence melt of hairpins on a sequencing array, two-state fit, raised by 9.35 °C to match UV melts. Conditions: sodium 0.088 M. In outline:
as §1

With GCCTCGCGAAAGCAGGGC (((..((....))..))), the folding enthalpy in series [1] was -20.6 kcal/mol. Besides, the Tm in series [2] is 60.8 °C.

Take GCCTCGCGAAAGCCCGGC (((..((....))..))): the folding enthalpy in series [1] was -17.8 kcal/mol. In addition, the Tm in series [2] worked out at 42.8 °C.

Regarding GCCTCGCGAAAGCGCAGC ((..(((....)))..)), the folding enthalpy in series [1] is -9.54 kcal/mol. In addition, the Tm in series [2] is 39.8 °C.

Turning to GCCTCGCGAAAGCGGCGC ((..(((....)))..)), the folding enthalpy in series [1] was -16.4 kcal/mol. Also, the Tm in series [2] came out at 58.5 °C.

For GCCTCGCGAAAGCGGTGC ((..(((....)))..)), the folding enthalpy in series [1] is -14.1 kcal/mol. Besides, the Tm in series [2] was 43.7 °C.

In the case of GCCTCGGGAAACTGGGGC (((.(.(....).).))), the folding enthalpy in series [1] is -37.5 kcal/mol. Moreover, the Tm in series [2] amounted to 47.4 °C.

Consider GCCTCTACGAAAGTAGGC (((..(((....)))))), for which the folding enthalpy in series [1] is -12.2 kcal/mol. In series [2], the Tm stood at 47.9 °C.

For GCCTCTGAAAAGAGGC ((((((....)))))), in series [1], the folding enthalpy was -37.8 kcal/mol. The Tm in series [2] turned out to be 68.9 °C.

In the case of GCCTCTGGAAACAGGGGC (((.(((....))).))), in series [1], the folding enthalpy was -45.3 kcal/mol. Also, the Tm in series [2] was 57.4 °C.

Consider GCCTGAGGAAACTTGGGC (((..((....))..))), for which the folding enthalpy in series [1] is -29 kcal/mol. Moreover, the Tm in series [2] was determined as 42.3 °C.

On to GCCTGCGAAAGCAAAGGC ((((((....)))..))), for which the folding enthalpy in series [1] is -26.9 kcal/mol. For the same sequence, the Tm in series [2] stood at 59.3 °C.

Regarding GCCTGCGAAAGCAACGGC ((((((....)))..))), the folding enthalpy in series [1] is -23.6 kcal/mol. In addition, the Tm in series [2] was found to be 52.8 °C.

For the sequence GCCTGCGAAAGCAATGGC ((((((....)))..))), the folding enthalpy in series [1] was -23.8 kcal/mol. The Tm in series [2] was 56 °C.

For GCCTGCGAAAGCATAGGC ((((((....)))..))), the folding enthalpy in series [1] is -31.4 kcal/mol. Moreover, in series [2], the Tm was found to be 56 °C.

Regarding GCCTGGCGAAAGCAAAGC ((.(.((....)).).)), in series [1], the folding enthalpy was -9.2 kcal/mol. Moreover, in series [2], the Tm was found to be 31.6 °C.

With GCCTGGCGAAAGCACGGC (((..((....))..))), the folding enthalpy in series [1] was -24.3 kcal/mol. Further, the Tm in series [2] stood at 59.1 °C.

For the sequence GCCTGGCGAAAGCATGGC (((..((....))..))), in series [1], the folding enthalpy was -23.7 kcal/mol. Besides, the Tm in series [2] was 60.4 °C.

For GCCTGGCGAAAGCCATGC ((.((((....)))).)), the folding enthalpy in series [1] is -17.2 kcal/mol. Also, the Tm in series [2] stood at 56.7 °C.

For the sequence GCCTGGCGAAAGCCGAGC ((..(((....)))..)), in series [1], the folding enthalpy is -13.5 kcal/mol. In series [2], the Tm turned out to be 49.5 °C.

In the case of GCCTGGCGAAAGCCGGC (((.(((....)))))), the folding enthalpy in series [1] is -16.5 kcal/mol. Moreover, the Tm in series [2] was 68.1 °C.

On to GCCTGGCGAAAGCCGTGC ((..(((....)))..)), for which, in series [1], the folding enthalpy is -12.9 kcal/mol. Also, the Tm in series [2] turned out to be 48.8 °C.

In the case of GCCTGGCGAAAGCCTTGC ((..(((....)))..)), the folding enthalpy in series [1] was -13 kcal/mol. Moreover, the Tm in series [2] was found to be 42.1 °C.

Consider GCCTGGCGAAAGCGGGGC (((..((....))..))), for which, in series [1], the folding enthalpy is -27 kcal/mol. The Tm in series [2] was 64 °C.

On to GCCTGGCGAAAGCTCGGC (((..((....))..))), for which the folding enthalpy in series [1] is -18.8 kcal/mol. In addition, the Tm in series [2] is 55.9 °C.

As to GCCTGGCGAAAGCTGGGC (((..((....))..))), in series [1], the folding enthalpy was -28.2 kcal/mol. The Tm in series [2] worked out at 64.4 °C.

For GCCTGGGGAAACCCAAGC ((.((((....)))).)), in series [1], the folding enthalpy was -21.5 kcal/mol. Further, the Tm in series [2] was determined as 42.7 °C.

As to GCCTGGGGAAACCCAGAC (.(((((....))))).), in series [1], the folding enthalpy is -14.1 kcal/mol. Further, the Tm in series [2] worked out at 44.5 °C.

Regarding GCCTGGGGAAACCCGGGC (((.(((....))).))), the folding enthalpy in series [1] was -39.2 kcal/mol. Also, in series [2], the Tm turned out to be 64.6 °C.

As for GCCTGTGGAAACATGGGC (((..((....))..))), the folding enthalpy in series [1] is -29.4 kcal/mol. Besides, the Tm in series [2] was 47.4 °C.

In the case of GCCTTAGGAAACTGAGGC ((((.((....)).)))), the folding enthalpy in series [1] is -41.7 kcal/mol. The Tm in series [2] is 49 °C.

As for GCCTTCGAAAGAAAAGGC ((((((....)))..))), the folding enthalpy in series [1] is -27.7 kcal/mol. Further, in series [2], the Tm came out at 45.7 °C.

As to GCCTTCGAAAGAAGGGC ((((((....))).))), the folding enthalpy in series [1] was -15 kcal/mol. In series [2], the Tm came to 63.1 °C.

In the case of GCCTTCGAAAGAAGTGGC ((((((....)))..))), in series [1], the folding enthalpy was -22 kcal/mol. In addition, in series [2], the Tm turned out to be 44.5 °C.

As for GCCTTCGAAAGAATCGGC ((((((....)))..))), in series [1], the folding enthalpy was -23.4 kcal/mol. The Tm in series [2] came out at 34.8 °C.

Consider GCCTTCGAAAGAATGGC ((((((....))).))), for which the folding enthalpy in series [1] is -27.2 kcal/mol. For the same sequence, the Tm in series [2] was 49 °C.

In the case of GCCTTGCGAAAGCAGAGC ((..(((....)))..)), in series [1], the folding enthalpy was -11.7 kcal/mol. The Tm in series [2] worked out at 51.2 °C.

In the case of GCCTTGCGAAAGCCAGGC ((((.((....)).)))), the folding enthalpy in series [1] was -31.4 kcal/mol. The Tm in series [2] was found to be 62.6 °C.
